Assay results taken from PubChem BioAssay.
Active and inactive are the calls of the source.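 The calls were made as follows, unless noted: active = viability at or under a set limit in both replicates, limit being median viability minus 3 SD (cut at about 48% in these data, passing the limit was not always enough); inconclusive = at or under the limit in just one replicate; inactive = at or above the limit in both replicates.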

assay: HUVEC growth inhibition – cell-based, human, primary screen (AID 575;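 active = viability at or below 30% in both replicate assays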;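 also: 100% = median of untreated cell wells with 0.1% DMSO on each plate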); settings: HUVEC proliferation, CellTiter-Glo luminescence, 72 h; at 10 µM; active compounds read low
In short: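 Assay system: Primary human umbilical vein endothelial cells | Quantity: 1250 cells per well | Medium: Supplemented EBM, 2% fetal bovine serum | Detection: CellTiter-Glo luminescence measuring cellular ATP | Read-out: % viability vs DMSO wells | Plate: Collagen-coated 384-well format | Times: 72 h exposure, 37 °C, 5% CO2, 30 min RT equilibration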

SMILES	viability
Cc1nc(CNS(=O)(=O)c2ccc3c(c2)OCCO3)cs1	105% (inactive)
CCN(CCNC(=O)C1CCN(S(C)(=O)=O)CC1)c1ccccc1	93.3% (inactive)
CC(C)Cn1c(CN(Cc2ccccc2)Cc2ccccc2)nc2c1c(=O)n(C)c(=O)n2C	54.8% (inactive)
CCc1ccc2c(CN(CC)Cc3nc4ccccc4c(=O)[nH]3)cc(=O)oc2c1	75.4% (inactive)
Cc1cc2oc(=O)cc(C)c2c(=O)o1	94.8% (inactive)
Cc1ccccc1NC(=O)NCCCN1CCN(C2CCCCC2)CC1	104% (inactive)
COc1ccc(S(=O)(=O)NCCC(=O)NC2CCCCCCC2)cc1	105% (inactive)
CCC(Oc1ccc2ccccc2c1)C(=O)O (stereo not given)	85.6% (inactive)
COc1ccc(Br)cc1CNC(=O)CCc1nc(-c2ccc(C)cc2)no1	87.4% (inactive)
COc1ccc(S(=O)(=O)N2CCCC(C(=O)N3CCCCCC3)C2)cc1 (stereo not given)	100% (inactive)
COc1ccccc1N1CC(O)=C(c2nc3ccccc3c(=O)[nH]2)C1=N	102% (inactive)
COc1ccccc1NC(=O)C(O)C(O)C(=O)Nc1ccccc1OC (stereo not given)	116% (inactive)
COc1cc(CC(=O)NCc2ccc3c(c2)OCO3)cc(OC)c1OC	85.9% (inactive)
Cc1cc(OCC(=O)N2CCOCC2)cc2oc(=O)c3ccccc3c12	109% (inactive)
COc1cccc(NC(=O)COC(=O)c2ccco2)c1	97.6% (inactive)
CN(Cc1ccccc1)Cc1nc2c(c(=O)n(C)c(=O)n2C)n1Cc1ccc(Cl)cc1	84.1% (inactive)
CCc1ccc(NC(=O)C2CC(=O)N(C(C)C)C2)cc1 (stereo not given)	100% (inactive)
CCOC(=O)N1CCN(c2c(N3CCN(c4ccccn4)CC3)c(=O)c2=O)CC1	95.4% (inactive)
COc1cccc(Oc2cnc(N)nc2-c2ccc(OC)cc2O)c1	67.1% (inactive)
O=C(CSc1ncnc2c1oc1ccccc12)Nc1ccccc1F	72% (inactive)

SMILES	viability
Cn1c(=O)c2c(nc(SCCCC#N)n2Cc2ccccc2F)n(C)c1=O	95.8% (inactive)
Cn1c(=O)c2c([nH]c(=O)n2C)n(C)c1=O	88.7% (inactive)
COc1ccc(-c2cc(C(=O)NCCc3ccccc3)no2)cc1OC	92.3% (inactive)
CCCN1CCC(NC(=O)Nc2ccc(OC)c(OC)c2)CC1	111% (inactive)
c1nnc(NC2=NCCCCC2)s1	109% (inactive)
CCOC(=O)CSc1cn2c(n1)CCC2	92% (inactive)
COC(=O)c1sc(N2C(=O)C(O)=C(C(=O)c3ccc(C)o3)C2c2ccc(F)cc2)nc1C (stereo not given)	113% (inactive)
CCOCCc1nnc(NC(=O)c2ccc(OC)c(OC)c2)s1	62.8% (inactive)
CN(C1CCCCC1)S(=O)(=O)c1ccc(NC(=O)c2ccco2)cc1	80.4% (inactive)
CCCOc1ccccc1NC(=O)c1c(-c2ccccc2)noc1C	79.7% (inactive)
CCNC(=O)N(C(=O)NCC)n1c(C)nnc1C	105% (inactive)
O=C(OCC#CCSc1nnc(-c2ccccc2)o1)c1cccs1	98.3% (inactive)
CC1(c2ccc(Cl)cc2)NC(=O)N(CC(=O)NC(=O)NCc2ccco2)C1=O (stereo not given)	61.5% (inactive)
CCCN1C2=C(C(=O)CCC2)C(c2ccc(O)c(Br)c2)C2=C1CCCC2=O	96.8% (inactive)
CCOC(=O)C1=C(CN2CCOCC2)NC(=O)NC1c1cc(C)ccc1C (stereo not given)	101% (inactive)
Cc1ccc(C(C)C)c(OCCn2c(=O)oc3ccccc32)c1	87.9% (inactive)
Cc1ccc(-c2csc3nnc(SCC(=O)NCc4ccco4)n23)cc1	85.6% (inactive)
CC1CCN(C(=O)CCNS(=O)(=O)c2ccccc2)CC1	96.7% (inactive)
Cc1ccc(C)c(-n2c(CNC(=O)c3ccco3)nnc2SCC(=O)Nc2nnc(C)s2)c1	104% (inactive)
CSc1nc(=NC(C)=O)ss1	84.7% (inactive)

assay: growth inhibitors of H69AR lung tumor, primary screen, human, duplicate replicates (AID 580); settings: H69AR lung tumor cells viability, ATP luminescence, 72 h; at 10 µM; active compounds read low;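 also: 100% = mean luminescence of untreated wells and 0% = no signal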

SMILES	viability
Cc1nc(CNS(=O)(=O)c2ccc3c(c2)OCCO3)cs1	96.6% (inactive)
CCN(CCNC(=O)C1CCN(S(C)(=O)=O)CC1)c1ccccc1	88.2% (inactive)
CC(C)Cn1c(CN(Cc2ccccc2)Cc2ccccc2)nc2c1c(=O)n(C)c(=O)n2C	90.1% (inactive)
CCc1ccc2c(CN(CC)Cc3nc4ccccc4c(=O)[nH]3)cc(=O)oc2c1	67.9% (inactive)
Cc1cc2oc(=O)cc(C)c2c(=O)o1	108% (inactive)
Cc1ccccc1NC(=O)NCCCN1CCN(C2CCCCC2)CC1	95.8% (inactive)
COc1ccc(S(=O)(=O)NCCC(=O)NC2CCCCCCC2)cc1	88.6% (inactive)
CCC(Oc1ccc2ccccc2c1)C(=O)O (stereo not given)	80.1% (inactive)
COc1ccc(Br)cc1CNC(=O)CCc1nc(-c2ccc(C)cc2)no1	94.2% (inactive)
COc1ccc(S(=O)(=O)N2CCCC(C(=O)N3CCCCCC3)C2)cc1 (stereo not given)	88.2% (inactive)
COc1ccccc1N1CC(O)=C(c2nc3ccccc3c(=O)[nH]2)C1=N	71.7% (inactive)
COc1ccccc1NC(=O)C(O)C(O)C(=O)Nc1ccccc1OC (stereo not given)	96.1% (inactive)
COc1cc(CC(=O)NCc2ccc3c(c2)OCO3)cc(OC)c1OC	95.8% (inactive)
Cc1cc(OCC(=O)N2CCOCC2)cc2oc(=O)c3ccccc3c12	85.1% (inactive)
COc1cccc(NC(=O)COC(=O)c2ccco2)c1	83.8% (inactive)
CN(Cc1ccccc1)Cc1nc2c(c(=O)n(C)c(=O)n2C)n1Cc1ccc(Cl)cc1	86% (inactive)
CCc1ccc(NC(=O)C2CC(=O)N(C(C)C)C2)cc1 (stereo not given)	90.8% (inactive)
CCOC(=O)N1CCN(c2c(N3CCN(c4ccccn4)CC3)c(=O)c2=O)CC1	92.5% (inactive)
COc1cccc(Oc2cnc(N)nc2-c2ccc(OC)cc2O)c1	10.8% (active)
O=C(CSc1ncnc2c1oc1ccccc12)Nc1ccccc1F	90.5% (inactive)

SMILES	viability
Cn1c(=O)c2c(nc(SCCCC#N)n2Cc2ccccc2F)n(C)c1=O	71.2% (inactive)
Cn1c(=O)c2c([nH]c(=O)n2C)n(C)c1=O	90.2% (inactive)
COc1ccc(-c2cc(C(=O)NCCc3ccccc3)no2)cc1OC	89.9% (inactive)
CCCN1CCC(NC(=O)Nc2ccc(OC)c(OC)c2)CC1	90.7% (inactive)
c1nnc(NC2=NCCCCC2)s1	101% (inactive)
CCOC(=O)CSc1cn2c(n1)CCC2	92.4% (inactive)
COC(=O)c1sc(N2C(=O)C(O)=C(C(=O)c3ccc(C)o3)C2c2ccc(F)cc2)nc1C (stereo not given)	135% (inactive)
CCOCCc1nnc(NC(=O)c2ccc(OC)c(OC)c2)s1	94.4% (inactive)
CN(C1CCCCC1)S(=O)(=O)c1ccc(NC(=O)c2ccco2)cc1	99.3% (inactive)
CCCOc1ccccc1NC(=O)c1c(-c2ccccc2)noc1C	89% (inactive)
CCNC(=O)N(C(=O)NCC)n1c(C)nnc1C	104% (inactive)
O=C(OCC#CCSc1nnc(-c2ccccc2)o1)c1cccs1	94.9% (inactive)
CC1(c2ccc(Cl)cc2)NC(=O)N(CC(=O)NC(=O)NCc2ccco2)C1=O (stereo not given)	107% (inactive)
CCCN1C2=C(C(=O)CCC2)C(c2ccc(O)c(Br)c2)C2=C1CCCC2=O	91.8% (inactive)
CCOC(=O)C1=C(CN2CCOCC2)NC(=O)NC1c1cc(C)ccc1C (stereo not given)	78.9% (inactive)
Cc1ccc(C(C)C)c(OCCn2c(=O)oc3ccccc32)c1	95.8% (inactive)
Cc1ccc(-c2csc3nnc(SCC(=O)NCc4ccco4)n23)cc1	84.2% (inactive)
CC1CCN(C(=O)CCNS(=O)(=O)c2ccccc2)CC1	92.8% (inactive)
Cc1ccc(C)c(-n2c(CNC(=O)c3ccco3)nnc2SCC(=O)Nc2nnc(C)s2)c1	96.6% (inactive)
CSc1nc(=NC(C)=O)ss1	71.8% (inactive)
